ChEMBL document CHEMBL3588789, “Synthesis and Pharmacokinetic Evaluation of Siderophore Biosynthesis Inhibitors for Mycobacterium tuberculosis” (J Med Chem, 2015)

Assays:
Caco-2 [1] = assay: (§1) Efflux ratio in human Caco2 cells after 30 to 120 mins by HPLC method; format: ADME, cell-based
Outline: (§2)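 Caco-2 cells (passage 50–70) grown 21 days on Transwell inserts, used only where TEER >300. Apical buffer pH 6.0, basolateral pH 7.4, 60 min preincubation. Compound dosed from a 20 mM DMSO stock with lucifer yellow on the donor side. Samples analysed by HPLC. Papp = (dQ/dt)/(A·C0) from cumulative sampling. Efflux ratio from B–A and A–B values.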

[2] = Terminal half life in Sprague-Dawley rat at 2.5 mg/kg, iv by LC-MS/MS method; format: ADME, organism-based; conditions: in vivo, read-out: beta t1/2
HepG2 = assay: Cytotoxicity against human HepG2 cells assessed as reduction in cell viability incubated for 48 hrs by MTT assay; format: cell-based; conditions: hepg2, 48 h
Outline: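 HepG2 cells (2.5–5.0 × 10^4 per well) in EMEM with 10% FBS, in triplicate. Final compound concentrations 1–200 μM diluted from 20 mM DMSO stocks. Controls were 1% DMSO and 1% Triton X-100. Incubated 48 h at 37 °C under 5% CO2.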

[3] = tested on: Mycobacterium tuberculosis; assay: Antimicrobial activity against Mycobacterium tuberculosis H37Rv grown in GAS medium without ferric ammonium citrate at pH 6.6 incubated for 10 to 14 days by broth microdilution method; format: functional
[4] = (§3) Cmax in Sprague-Dawley rat at 25 mg/kg, po by LC-MS/MS method; format: ADME, organism-based; design: dose 25 mg/kg, route oral; conditions: Sprague-Dawley, in vivo
Outline: (§4)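 Female Sprague-Dawley rats (250–274 g), catheterised, 3 per compound, dosed by oral gavage at 25 mg/kg from a 10 mg/mL solution. Femoral-vein blood taken at 0, 15, 30, 45, 60, 120, 240 and 480 min into K2EDTA. Plasma protein-precipitated with an internal standard and quantified by LC–MS/MS against standards in rat plasma. Parameters by non-compartmental analysis.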

Caco-2 [5] = assay: (§5) Apparent permeability from basolateral to apical side in human Caco2 cells after 30 to 120 mins by HPLC method; format: ADME, cell-based; outline: as §2
[6] = (§6) AUC (0 to infinity) in Sprague-Dawley rat at 25 mg/kg, po by LC-MS/MS method; format: ADME, organism-based; design: dose 25 mg/kg, time infinity, route oral; conditions: Sprague-Dawley, in vivo
[7] = AUC (0 to infinity) in Sprague-Dawley rat at 2.5 mg/kg, iv by LC-MS/MS method; format: ADME, organism-based; design: dose 2.5 mg/kg, route intravenous, time infinity; conditions: in vivo
Outline: (§7)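 Female Sprague-Dawley rats (250–274 g) with dual jugular/femoral vein catheters, 3 per compound, given a single 2.5 mg/kg bolus into the jugular catheter over 5 s, 3 days after oral dosing. Vehicle was 0.05% sodium carboxymethylcellulose or 25% hydroxypropyl-β-cyclodextrin in water. Femoral blood sampled at 0–480 min into K2EDTA. Plasma analysed by LC–MS/MS with an internal standard. Non-compartmental analysis.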

[8] = Ratio of MIC for antimicrobial activity against Mycobacterium tuberculosis H37Rv to KI)app) for inhibition of Mycobacterium tuberculosis MbtA expressed in Escherichia coli
[9] = Clearance in Sprague-Dawley rat at 2.5 mg/kg, iv by LC-MS/MS method; format: ADME, organism-based; conditions: in vivo; outline: as §7
Caco-2 [10] = assay: (§8) Apparent permeability from apical to basolateral side in human Caco2 cells after 30 to 120 mins by HPLC method; format: ADME, cell-based; outline: as §2
[11] = Inhibition of Mycobacterium tuberculosis MbtA expressed in Escherichia coli using [32P]PPi, ATP and salicylic acid incubated for 20 mins by liquid scintillation counting method; conditions: read-out: Ki(app)
Rattus norvegicus [12] = assay: Oral bioavailability in Sprague-Dawley rat at 25 mg/kg by LC-MS/MS method; format: ADME, organism-based; conditions: in vivo
Outline: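 Crossover in the same 3 female Sprague-Dawley rats: 25 mg/kg by oral gavage, then after a 3-day washout 2.5 mg/kg iv bolus. Serial femoral plasma quantified by LC–MS/MS. AUCs by non-compartmental analysis. Absolute bioavailability calculated individually for each rat from its oral and iv data.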

[13] = as §1; format: ADME, cell-based; conditions: caco-2; outline: as §2
Rattus norvegicus [14] = assay: as §3; format: ADME, organism-based; design: dose 25 mg/kg, route oral; conditions: in vivo, BLD = below limit of detection; outline: as §4
[15] = as §5; format: ADME, cell-based; conditions: caco-2; outline: as §2
Rattus norvegicus [16] = assay: as §6; format: ADME, organism-based; design: dose 25 mg/kg, time infinity, route oral; conditions: in vivo, BLD = below limit of detection
[17] = as §8; format: ADME, cell-based; conditions: caco-2; outline: as §2
Plasma [18] = assay: Drug metabolism in Sprague-Dawley rat plasma assessed as 5'-O-[N-(Salicyl)sulfamoyl]adenosine formation at 10 uM; format: ADME, cell-free
Plasma [19] = assay: Drug metabolism in Sprague-Dawley rat plasma assessed as 2',3'-O-Di-acetyl-5'-O-[N-(2-hydroxybenzoyl)sulfamoyl]-adenosine formation at 10 uM; format: ADME, cell-free
[20] = Solubility in water; format: physicochemical; conditions: buffer
Liver = assay: Half life in mouse liver microsomes at 1 uM in presence of NADPH by LC-MS/MS method; format: ADME
Outline: (§9)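 Liver microsomes (rat, mouse or pooled human, 0.5 mg/mL) in 100 mM potassium phosphate pH 7.4 with 10 mM MgCl2 and 1.0 μM compound. Preincubated, then NADPH added (water for control). Incubated 60 min at 37 °C. Acetonitrile quench, centrifugation, supernatant analysed by LC–MS/MS.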

Liver microsome [21] = assay: Half life in rat liver microsomes at 1 uM in presence of NADPH by LC-MS/MS method; format: ADME; outline: as §9
[22] = Stability in pH 1 buffer solutions assessed as compound degradation after 24 hrs at 37 degC; format: physicochemical; conditions: read-out: Drug degradation
Outline: (§10)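 Compound held at pH 1 or pH 12 for 24 h at 37 °C, with degradation measured.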

[23] = AUC in BALB/c mouse; format: ADME, organism-based; conditions: in vivo
[24] = Cmax in BALB/c mouse; format: ADME, organism-based; conditions: in vivo
[25] = Stability in pH 12 buffer solutions assessed as compound degradation after 24 hrs at 37 degC; format: physicochemical; conditions: read-out: Drug degradation; outline: as §10
Liver microsome [26] = assay: Half life in human liver microsomes at 1 uM in presence of NADPH by LC-MS/MS method; format: ADME; outline: as §9
[27] = Ratio of Cmax in Sprague-Dawley rat at 25 mg/kg, po to MIC for antimicrobial activity against Mycobacterium tuberculosis H37Rv; format: ADME, organism-based; conditions: in vivo
Outline: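 Female Sprague-Dawley rats (250–274 g, catheterised; 3 per compound) got a 25 mg/kg gavage dose from a 10 mg/mL solution. Plasma drawn 0–480 min was read by LC–MS/MS, and Cmax was taken by non-compartmental analysis. […] Cmax was divided by MIC.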

`CCN(CC)CC.Nc1ncnc2c1ncn2[C@@H]1O[C@H](CNS(=O)(=O)NC(=O)c2ccccc2O)[C@@H](O)[C@H]1F` showed a Ratio (Caco-2 [1]) of 0.32, a half-life [2] of 32.5 min and a CC50 (HepG2) of over 200 µM. For the same molecule, the MIC [3] was 0.19 µM, the Cmax [4] was 460 ng/mL and the Papp (Caco-2 [5]) was 1.34 ×10⁻⁶ cm/s. It also gave an AUC(0-inf) [6] of 3130 ng·h/mL, an AUC(0-inf) [7] of 17400 ng·h/mL and a Ratio [8] of 112. The clearance [9] was 2.5 mL/min/kg, the Papp (Caco-2 [10]) was 4.2 ×10⁻⁶ cm/s and the Ki [11] was 1.7 nM. The F (Rattus norvegicus [12]) was 1.8%.

For `CC(=O)O[C@@H]1[C@H](OC(C)=O)[C@@H](COS(=O)(=O)NC(=O)c2ccccc2O)O[C@H]1n1cnc2c(N)ncnc21.CCN(CC)CC`, the efflux ratio [13] was 1.55, the Cmax (Rattus norvegicus [14]) was “BLD” and the Papp B→A [15] was 0.97 ×10⁻⁶ cm/s. For the same molecule, the AUC (Rattus norvegicus [16]) was “BLD” and the Papp A→B [17] was 0.62 ×10⁻⁶ cm/s.

In the case of `CC(=O)Oc1ccccc1C(=O)NS(=O)(=O)OC[C@H]1O[C@@H](n2cnc3c(N)ncnc32)[C@H](OC(C)=O)[C@@H]1OC(C)=O.CCN(CC)CC`, the Drug metabolism (Plasma [18]) is reported as “metabolite_detected”, the Cmax [4] is reported as 30 ng/mL and the AUC(0-inf) [6] is reported as 48.3 ng·h/mL. For the same molecule, the Drug metabolism (Plasma [19]) was “metabolite_detected”.

For `CCN(CC)CC.Nc1ccc(C(=O)NS(=O)(=O)NC[C@H]2O[C@@H](n3cnc4c(N)ncnc43)[C@H](O)[C@@H]2O)c(O)c1`, the half-life [2] was 10.6 min, the CC50 (HepG2) was over 200 µM and the MIC [3] was 3.12 µM. The Cmax [4] was 90 ng/mL, the AUC(0-inf) [6] was 280 ng·h/mL and the AUC(0-inf) [7] was 1050 ng·h/mL. The Ratio [8] was 351, the clearance [9] was 46.3 mL/min/kg and the Ki [11] was 8.9 nM. The F (Rattus norvegicus [12]) was 3.7%.

`CCN(CC)CC.O=C(NS(=O)(=O)NC[C@H]1O[C@@H](n2cnc3c(NC4CC4)ncnc32)[C@H](O)[C@@H]1O)c1ccccc1O` gave a half-life [2] of 15.1 min, an MIC [3] of 0.098 µM and a Cmax [4] of 140 ng/mL. It also gave an AUC(0-inf) [6] of 302 ng·h/mL, an AUC(0-inf) [7] of 3480 ng·h/mL and a Ratio [8] of 65. It also gave a clearance [9] of 9.6 mL/min/kg, a Ki [11] of 1.5 nM and an F (Rattus norvegicus [12]) of 1%.

With `CCN(CC)CC.O=C(NS(=O)(=O)NC[C@H]1O[C@@H](n2cnc3c(NC4CC4)nc(-c4ccccc4)nc32)[C@H](O)[C@@H]1O)c1ccccc1O` the Ratio (Caco-2 [1]) was 3.45, the half-life [2] was 15.5 min and the MIC [3] was 6.25 µM. The Cmax [4] was 100 ng/mL, the Papp (Caco-2 [5]) was 1.8 ×10⁻⁶ cm/s and the AUC(0-inf) [6] was 66.7 ng·h/mL. The AUC(0-inf) [7] was 3070 ng·h/mL, the Ratio [8] was 8224 and the clearance [9] was 13.6 mL/min/kg. The Papp (Caco-2 [10]) was 0.52 ×10⁻⁶ cm/s, the Ki [11] was 0.76 nM and the F (Rattus norvegicus [12]) was 0.3%.

`CCN(CC)CC.Nc1nc(-c2ccccc2)nc2c1ncn2[C@@H]1O[C@H](CNS(=O)(=O)NC(=O)c2ccccc2O)[C@@H](O)[C@H]1F` gave a half-life [2] of 121 min, a CC50 (HepG2) of over 200 µM and an MIC [3] of 1.56 µM. The Cmax [4] was 500 ng/mL, the AUC(0-inf) [6] was 2330 ng·h/mL and the AUC(0-inf) [7] was 33000 ng·h/mL. The Ratio [8] was 975, the clearance [9] was 1.3 mL/min/kg and the Ki [11] was 1.6 nM. It also gave an F (Rattus norvegicus [12]) of 0.8%.

With `CCN(CC)CC.Nc1ncnc2c1ncn2[C@@H]1O[C@H](CNS(=O)(=O)NC(=O)c2ccccc2O)C[C@H]1F` the half-life [2] was 62 min, the MIC [3] was 0.78 µM and the Cmax [4] was 560 ng/mL. It also gave an AUC(0-inf) [6] of 3300 ng·h/mL, an AUC(0-inf) [7] of 16000 ng·h/mL and a Ratio [8] of 260. For the same molecule, the clearance [9] was 2.6 mL/min/kg, the Ki [11] was 3 nM and the F (Rattus norvegicus [12]) was 2%.

Work on `CCN(CC)CC.Nc1ncnc2c1ncn2[C@@H]1O[C@H](COS(=O)(=O)NC(=O)c2ccccc2O)[C@@H](O)[C@H]1O` yielded a Ratio (Caco-2 [1]) of 0.78, a half-life [2] of 11 min and a CC50 (HepG2) of over 200 µM. For the same molecule, the MIC [3] was 0.39 µM, the Cmax [4] was 400 ng/mL and the Papp (Caco-2 [5]) was 0.96 ×10⁻⁶ cm/s. It also gave an AUC(0-inf) [6] of 1100 ng·h/mL, a solubility [20] of over 50 mg/mL and an AUC(0-inf) [7] of 8650 ng·h/mL. The t1/2 (Liver) was over 30 min, the clearance [9] was 4.9 mL/min/kg and the t1/2 (Liver microsome [21]) was over 30 min. For the same molecule, the degraded at 24 h [22] was under 5%, the AUC [23] was 977 ng·h/mL and the Papp (Caco-2 [10]) was 1.23 ×10⁻⁶ cm/s. It also gave a Cmax [24] of 1200 ng/mL, a degraded at 24 h [25] of under 5% and a t1/2 (Liver microsome [26]) of over 30 min. It also gave an F (Rattus norvegicus [12]) of 1.3%.

With `CCN(CC)CC.Nc1ncnc2c1ncn2[C@@H]1O[C@H](CNS(=O)(=O)NC(=O)c2ccccc2O)[C@@H](O)[C@H]1O` the half-life [2] was 10.6 min, the CC50 (HepG2) was over 200 µM and the MIC [3] was 0.19 µM. For the same molecule, the Cmax [4] was 700 ng/mL, the Papp (Caco-2 [5]) was 0.86 ×10⁻⁶ cm/s and the AUC(0-inf) [7] was 5070 ng·h/mL. It also gave a Ratio [8] of 51, a clearance [9] of 8.4 mL/min/kg and a Ratio [27] of 7. The Papp (Caco-2 [10]) was 1.23 ×10⁻⁶ cm/s, the Ki [11] was 3.7 nM and the F (Rattus norvegicus [12]) was 3.5%.

Work on `NNC(=O)c1ccncc1` [ISONIAZID] yielded a Cmax [4] of 13500 ng/mL and an F (Rattus norvegicus [12]) of 65%.
